Results of several laboratories.
Lines come from different studies, so protocols differ. Converted amounts (≈) assume the structure as drawn.

Structure (SMILES) | organism | assay | test system | conditions | quantity | value
O=[N+]([O-])c1ccc(-c2nc3cccc(O)c3[nH]2)o1 | Staphylococcus haemolyticus | microbial killing |  |  | MBC | 0.5 µg/mL
CCN1CCc2c(sc(N)c2C(=O)O)C1 | Mycobacterium tuberculosis | microbial growth, resazurin | H37RV |  | MIC | > 400 µM
CC1(C)S[C@@H]2[C@H](NC(=O)[C@H](N)c3ccccc3)C(=O)N2[C@H]1C(=O)O | Plesiomonas shigelloides | microbial growth, agar dilution |  | 26.93 µM | inhibition | 100%
Cc1ccc2nc(-c3ccc(Cl)cc3)cn2c1 | Trypanosoma cruzi | parasite growth | TULAHUEN | 6 days, intracellular, amastigote | EC90 | > 5 µM
CC1=NN(CNc2c(O)c(S(=O)(=O)O)cc3ccccc23)C(=O)C1=NNn1c(-c2ccccc2)nc2ccccc2c1=O | Monascus purpureus | microbial growth, broth dilution |  |  | MIC | 41.8 µM (≈ 25 µg/mL)
NC(=O)c1cccc(-c2nc(N3CCC(c4ccccn4)C3)c3ccccc3n2)c1 (stereo not drawn) | Trypanosoma cruzi | parasite growth, imaging | U2OS | intracellular, amastigote | IC50 | 9.33 µM
CCOC(=O)c1c(NC(=O)c2c(F)c(F)c(F)c(F)c2F)sc2c1CCCC2 | Mycobacterium tuberculosis | microbial growth, resazurin | H37RV |  | IC50 | 13 µM
Cc1cc2nccc(-c3cccnc3)c2c(C)c1-c1ccc(CN2CCOCC2)cc1 | Mycobacterium tuberculosis | microbial growth | H37RV |  | MIC90 | 5 µM (≈ 2.05 µg/mL)
O=C1NN=C(N=Cc2ccccc2O)C1=NNn1c(-c2ccccc2)nc2ccccc2c1=O | Monascus purpureus | microbial growth, broth dilution |  |  | MIC | 111 µM (≈ 50 µg/mL)
COc1ccccc1CNC(=O)c1c(N)sc2c1CCCC2 | Mycobacterium tuberculosis | microbial growth, resazurin | H37RV |  | MIC | 316 µM (≈ 100 µg/mL)
COc1ccc(Nc2nc(-c3cccs3)nc3ccccc23)cc1 | Trypanosoma cruzi | parasite growth, imaging | U2OS | intracellular, amastigote | IC50 | 5.87 µM
O=C1NN=C(N=Cc2ccc(O)c(O)c2)C1=NNn1c(-c2ccccc2)nc2ccccc2c1=O | Monascus purpureus | microbial growth, broth dilution |  |  | MIC | 53.5 µM (≈ 25 µg/mL)
c1ccc(-c2nc(N3CCC(c4ccccn4)C3)c3ccccc3n2)nc1 (stereo not drawn) | Trypanosoma cruzi | parasite growth, imaging | U2OS | intracellular, amastigote | IC50 | 1.2 µM
Cc1cc2nc(C(=O)N3CCNCC3)cc(-c3ccccc3Cl)c2c(C)c1-c1ccncc1 | Mycobacterium tuberculosis | microbial growth | H37RV |  | MIC90 | 10 µM (≈ 4.57 µg/mL)
CCOC(=O)c1c(NC(=O)c2cc(C(F)(F)F)cc(C(F)(F)F)c2)sc2c1CCN(C(=O)OC(C)(C)C)C2 | Mycobacterium tuberculosis | microbial growth, resazurin | H37RV | 7 days | MIC | > 100 µM
c1ccc2c(N3CCCCC3)nc(-c3ccncn3)nc2c1 | Trypanosoma cruzi | parasite growth, imaging | U2OS | intracellular, amastigote | IC50 | 32.4 µM
O=C(N[C@@H](Cc1ccccc1)C(=O)c1nc2ccccc2s1)[C@H](Cc1ccccc1)NC(=O)N1CCOCC1 | Trypanosoma cruzi | parasite growth | TULAHUEN | intracellular, amastigote | IC50 | 17.5 µM
COc1ccccc1-c1nc(N2CCC(c3ccccn3)C2)c2ccccc2n1 (stereo not drawn) | Trypanosoma cruzi | parasite growth, imaging | U2OS | intracellular, amastigote | IC50 | 0.91 µM
CCOC(=O)c1c(NC(=O)c2c(F)c(F)c(F)c(F)c2F)sc2c1CCN(CC)C2 | Mycobacterium tuberculosis | microbial killing | H37RV | 21 days | MBC | < 5 µM
c1ccc(-c2nc(N3CCCC3)c3ccccc3n2)nc1 | Trypanosoma cruzi | parasite growth, imaging | U2OS | intracellular, amastigote | IC50 | 3.1 µM
CCN1CCc2c(sc(N)c2C(=O)NCc2ccccc2OC)C1 | Mycobacterium tuberculosis | microbial growth, resazurin | H37RV |  | MIC | > 200 µM
c1ccc(C2CCN(c3nc(-c4ccn[nH]4)nc4ccccc34)C2)nc1 (stereo not drawn) | Trypanosoma cruzi | parasite growth, imaging | U2OS | intracellular, amastigote | IC50 | 14.3 µM
CCOC(=O)c1c(NC(=O)c2c(F)c(F)c(F)c(F)c2F)sc2c1CCN(C(=O)OC(C)(C)C)C2 | Mycobacterium tuberculosis | microbial growth, resazurin | H37RV | 7 days | MIC | > 100 µM
O=C1NN=C(N=Cc2ccc(O)cc2O)C1=NNn1c(-c2ccccc2)nc2ccccc2c1=O | Monascus purpureus | microbial growth, broth dilution |  |  | MIC | 53.5 µM (≈ 25 µg/mL)
